The target in assay [1] is T1, Bromodomain-containing protein 2 (Homo sapiens, UniProt P25440). Briefly: Inhibition of His6FLAG-tagged BRD2-BD1 expressed in Escherichia coli assessed as change in melting temperature at 100 uM by thermal shift assay. A digest of the protocol: (§1)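 Thermal melt: protein heated with or without 100 μM compound, at least duplicate; Sypro orange at 1:1000 in PBS with 10% glycerol; ramp 1 °C/min, fluorescence read every 0.5 °C; ΔTm reported.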
Target sequence in this assay (P25440 whole entry, looked up): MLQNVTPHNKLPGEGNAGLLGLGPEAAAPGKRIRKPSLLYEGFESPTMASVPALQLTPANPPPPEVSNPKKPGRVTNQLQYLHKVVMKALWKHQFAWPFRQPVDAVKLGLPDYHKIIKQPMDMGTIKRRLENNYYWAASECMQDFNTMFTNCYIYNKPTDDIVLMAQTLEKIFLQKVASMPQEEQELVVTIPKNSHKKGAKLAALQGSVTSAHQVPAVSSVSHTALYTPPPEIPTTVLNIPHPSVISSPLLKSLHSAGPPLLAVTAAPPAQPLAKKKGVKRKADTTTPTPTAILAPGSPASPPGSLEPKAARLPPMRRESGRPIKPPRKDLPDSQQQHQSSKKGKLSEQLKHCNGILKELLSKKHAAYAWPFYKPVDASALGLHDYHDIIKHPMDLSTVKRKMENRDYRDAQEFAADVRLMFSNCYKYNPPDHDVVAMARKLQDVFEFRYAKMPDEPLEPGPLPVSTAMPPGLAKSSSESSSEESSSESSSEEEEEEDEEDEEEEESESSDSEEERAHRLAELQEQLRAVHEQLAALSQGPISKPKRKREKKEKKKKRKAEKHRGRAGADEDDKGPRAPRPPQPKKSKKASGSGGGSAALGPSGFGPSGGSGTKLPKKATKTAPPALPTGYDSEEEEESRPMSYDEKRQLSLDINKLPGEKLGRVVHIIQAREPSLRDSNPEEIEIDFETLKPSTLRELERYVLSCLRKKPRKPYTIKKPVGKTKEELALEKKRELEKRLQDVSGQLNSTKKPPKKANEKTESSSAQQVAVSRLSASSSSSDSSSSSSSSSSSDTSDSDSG

The target in assay [2] is T1, Bromodomain-containing protein 2. Description: Binding affinity to His6-tagged BRD2 expressed in Escherichia coli by surface plasmon resonance assay. A digest of the protocol:
(§2)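 SPR with tandem bromodomain (BRD2-BD12 or BRD4-BD12) amine-coupled to CM5 chip after EDC/NHS activation; protein 0.1−2 mg/mL in NaAc pH 4.5−5.5, >5 kRU immobilized, ethanolamine-blocked. Running buffer 50 mM HEPES pH 7.5, 150 mM NaCl.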
(In SPR one partner is held on a chip, and binding of the other changes the refractive index at the surface.)

Assay [3] addresses T2, Bromodomain-containing protein 1 (Homo sapiens) (UniProt O95696).
T2 sequence (whole entry): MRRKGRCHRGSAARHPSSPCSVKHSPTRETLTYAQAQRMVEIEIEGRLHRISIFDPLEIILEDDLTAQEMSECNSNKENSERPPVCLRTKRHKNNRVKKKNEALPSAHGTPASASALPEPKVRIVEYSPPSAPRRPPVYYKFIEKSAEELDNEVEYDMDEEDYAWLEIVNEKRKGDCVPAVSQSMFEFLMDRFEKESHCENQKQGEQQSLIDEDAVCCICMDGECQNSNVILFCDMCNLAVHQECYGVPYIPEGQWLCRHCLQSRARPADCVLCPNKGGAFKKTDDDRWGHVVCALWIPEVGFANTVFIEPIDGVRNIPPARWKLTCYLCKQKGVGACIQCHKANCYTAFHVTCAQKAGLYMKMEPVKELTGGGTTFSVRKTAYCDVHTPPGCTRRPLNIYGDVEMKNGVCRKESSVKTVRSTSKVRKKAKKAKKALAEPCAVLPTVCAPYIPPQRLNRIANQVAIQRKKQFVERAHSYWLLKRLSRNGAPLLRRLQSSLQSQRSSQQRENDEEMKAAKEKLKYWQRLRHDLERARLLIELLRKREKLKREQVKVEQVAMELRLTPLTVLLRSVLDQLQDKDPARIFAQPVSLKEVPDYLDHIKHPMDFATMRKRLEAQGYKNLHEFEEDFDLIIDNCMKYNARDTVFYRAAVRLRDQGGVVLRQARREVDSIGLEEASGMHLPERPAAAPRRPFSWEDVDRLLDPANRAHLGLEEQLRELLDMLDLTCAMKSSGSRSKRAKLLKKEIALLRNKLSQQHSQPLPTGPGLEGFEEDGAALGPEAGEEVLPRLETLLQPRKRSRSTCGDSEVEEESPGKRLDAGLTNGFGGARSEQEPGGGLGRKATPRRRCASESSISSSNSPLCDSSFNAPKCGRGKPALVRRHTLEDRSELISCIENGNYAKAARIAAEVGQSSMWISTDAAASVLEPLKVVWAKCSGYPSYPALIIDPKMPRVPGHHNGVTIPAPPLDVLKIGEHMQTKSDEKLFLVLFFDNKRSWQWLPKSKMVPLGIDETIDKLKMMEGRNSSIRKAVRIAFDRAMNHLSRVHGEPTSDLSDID
Description: Inhibition of His6FLAG-tagged BRD1 expressed in Escherichia coli assessed as change in melting temperature at 100 uM by thermal shift assay. A digest of the protocol:
as §1

In assay [4] the target is T3, Bromodomain-containing protein 4 (Homo sapiens, UniProt O60885). Briefly: Binding affinity to His6-tagged BRD4 expressed in Escherichia coli by surface plasmon resonance assay. Summed up:
as §2

Assay [5] has as its target T4, E3 ubiquitin-protein ligase TRIM33 (Homo sapiens) (UniProt Q9UPN9).
T4 sequence (whole entry): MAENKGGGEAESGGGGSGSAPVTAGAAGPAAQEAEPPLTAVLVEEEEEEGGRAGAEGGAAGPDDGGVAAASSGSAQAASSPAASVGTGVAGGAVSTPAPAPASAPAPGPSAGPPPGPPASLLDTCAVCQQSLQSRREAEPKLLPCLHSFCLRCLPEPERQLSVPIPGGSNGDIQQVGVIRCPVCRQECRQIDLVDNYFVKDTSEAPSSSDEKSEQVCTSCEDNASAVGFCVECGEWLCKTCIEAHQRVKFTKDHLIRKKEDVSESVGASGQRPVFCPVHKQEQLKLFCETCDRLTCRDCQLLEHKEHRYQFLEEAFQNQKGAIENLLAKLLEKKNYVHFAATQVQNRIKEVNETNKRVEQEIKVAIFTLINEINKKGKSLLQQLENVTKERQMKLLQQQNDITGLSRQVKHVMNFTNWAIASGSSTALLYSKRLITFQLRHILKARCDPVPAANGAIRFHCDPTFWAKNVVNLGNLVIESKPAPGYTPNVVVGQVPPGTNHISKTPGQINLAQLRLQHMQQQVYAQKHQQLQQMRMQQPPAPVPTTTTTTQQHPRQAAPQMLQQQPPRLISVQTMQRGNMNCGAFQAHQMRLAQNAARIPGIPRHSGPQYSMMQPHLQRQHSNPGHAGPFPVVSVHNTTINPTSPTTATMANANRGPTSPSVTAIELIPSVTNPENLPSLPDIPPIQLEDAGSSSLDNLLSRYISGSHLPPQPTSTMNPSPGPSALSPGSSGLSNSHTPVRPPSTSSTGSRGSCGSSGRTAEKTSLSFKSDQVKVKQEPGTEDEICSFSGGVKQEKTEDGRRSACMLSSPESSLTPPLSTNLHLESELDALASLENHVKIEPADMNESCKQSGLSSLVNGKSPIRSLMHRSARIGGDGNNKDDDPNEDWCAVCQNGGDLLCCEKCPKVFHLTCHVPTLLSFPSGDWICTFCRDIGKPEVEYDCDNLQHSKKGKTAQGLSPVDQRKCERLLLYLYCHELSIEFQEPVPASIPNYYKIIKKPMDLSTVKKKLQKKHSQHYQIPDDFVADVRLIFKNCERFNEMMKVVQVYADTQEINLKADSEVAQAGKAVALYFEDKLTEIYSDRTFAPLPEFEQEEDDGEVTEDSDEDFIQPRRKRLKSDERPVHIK
Description: Inhibition of His6FLAG-tagged TRIM33 isoform B expressed in Escherichia coli assessed as change in melting temperature at 100 uM by thermal shift assay. Summed up:
as §1

Assay [6] concerns the target T3, Bromodomain-containing protein 4. Briefly: Inhibition of His6-tagged BRD4-BD12 expressed in Escherichia coli assessed as inhibition of binding to SGRG-K(Ac)-GG-K(Ac)-GLG-K(Ac)-GGA-K(Ac)-RHGSGSK-biotin after 1 hr by TR-FRET assay. A general note: TR-FRET usually uses a lanthanide donor and a delayed reading to cut background.
The test system of assay [7] is PBMC. Briefly: Antiinflammatory activity in human PBMC assessed as inhibition of LPS-induced TNFalpha production after 18 to 24 hrs by ELISA. In kind it is functional, cell-based. On the technique in general: In an ELISA, binding on a coated surface is turned into a signal by an enzyme label.
The test system of assay [8] is PBMC. Briefly: Antiinflammatory activity in human PBMC assessed as inhibition of LPS-induced IL6 production after 18 to 24 hrs by ELISA. The format is functional, cell-based.
The next assay concerns Blood. Description: Antiinflammatory activity in human whole blood assessed as inhibition of LPS-induced TNFalpha production after 18 to 24 hrs by ELISA. In kind it is functional, tissue-based.

A value given as a limit tells only on which side of the number the result lay.

One may read the ΔTm as the shift of the melting midpoint relative to a reference. By Kd is commonly meant the constant that tells how readily two partners part at equilibrium. Lower therefore signals higher affinity. For `Cc1noc(C)c1-c1ccc(OCCCN2CCOCC2)c(S(=O)(=O)NC2CCCC2)c1`, the ΔTm is 1 °C in assay [1], below 1 °C in assay [3] and below 1 °C in [5]. In addition, the Kd in assay [2] turned out to be 3140 nM; in assay [4], 2750 nM. Besides, the RUmax in [2] is 34%; in [4] it was 25%. For the same molecule, in assay [6], the IC50 turned out to be 2600 nM.
Take `Cc1ccc(-c2c(C)noc2C)cc1S(=O)(=O)NC1CCCC1`: the figures for the ΔTm in assay [1], in assay [3] and in assay [5] were 1 °C, below 1 °C and below 1 °C, respectively. The IC50 in the assay on PBMC [7] (read-out: IC50) was 200 nM; in the assay on PBMC [7] (read-out: pIC50 (converted)) it was 126 nM; in the assay with PBMC [8], 3100 nM; with Blood it was 5000 nM.

For the origin of these results see ChEMBL document CHEMBL2176978, “Fragment-based discovery of bromodomain inhibitors part 2: optimization of phenylisoxazole sulfonamides” (J Med Chem, 2012).
